Results on 20 molecules are retold here after ChEMBL document CHEMBL1126734, “Synthesis of phosphocholine and quaternary amine ether lipids and evaluation of in vitro antineoplastic activity” (1993).

Experiment [1] relates to HL-60. In words: Trypan blue exclusion assay (TB) was carried out for 48 h and the in vitro ID50 value was evaluated in the HL-60 leukemic cell system (n=3). The following applies: Homo sapiens, HL-60, 48 h; read-out: ID50 (the source's name). Type of experiment: functional. In a few lines: (§1)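 HL-60 human promyelocytic leukemia cells were grown in suspension in RPMI 1640 with 10% heat-inactivated FBS, penicillin/streptomycin, 2 mM L-glutamine and 0.22% NaHCO3 at 37 °C under 5% CO2. Cells at 5 × 10^5/mL were exposed to various inhibitor concentrations diluted from ethanol stocks into medium for 48 h. Trypan blue in PBS was then added and viable cells were counted by hemocytometer. Triplicate determinations; values in μM.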

Experiment [2] relates to HL-60. In words: Standard thymidine incorporation assay (TdR) was carried out for 48 hr with an 8 hr pulse of [3H]- thymidine (TdR8) (n=6) and ID50 value was evaluated. It is filed as functional. Conditions: Homo sapiens, read-out: ID50 (the source's name). In a few lines:
(§2)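 HL-60 leukemia suspension cultures grown in RPMI 1640/10% FBS at 37 °C, 5% CO2. Cells seeded at 5 × 10^4/well with inhibitors diluted from ethanol stocks. 48-h exposure, with 1.0 μCi [methyl-3H]thymidine (6.7 Ci/mmol) added for the last 8 h. Filter-harvested cells counted by liquid scintillation, uptake expressed as percent of control. Quadruplicate determinations. Results in μM.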

Experiment [3] has as its system HL-60. In words: Standard thymidine incorporation assay (TdR) was carried out for 48 hr and involved a 24-h pulse of [3H]- thymidine (n=5) and ID50 value was evaluated. It is filed as functional. Conditions: Homo sapiens, read-out: ID50 (the source's name). In a few lines: (§3)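 HL-60 human promyelocytic leukemia cells in RPMI 1640 with 10% heat-inactivated FBS, 37 °C, 5% CO2. Log-phase cells seeded at 5 × 10^4/well with inhibitor dilutions from ethanol stocks (1 or 10 mg/mL). At 24 h, pulsed with 1.0 μCi [methyl-3H]thymidine (6.7 Ci/mmol) for a further 24 h. Harvested onto glass fiber filters and counted by liquid scintillation as % of control. Quadruplicate determinations. Values in μM.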

In experiment [4] the test system is HL-60. In words: Trypan blue exclusion assay (TB) was carried out for 48 hr and the in vitro ID50 value was evaluated in the HL-60 leukemic cell system (n=1). It is filed as functional, Homo sapiens. The following applies: Homo sapiens, HL-60, 48 h; read-out: ID50 (the source's name). The method, boiled down: as §1
In experiment [5] the test system is HL-60. In words: Standard thymidine incorporation assay (TdR) was carried out for 48 hr and involved a 24-h pulse of [3H]- thymidine (n=1) and ID50 value was evaluated. Type of experiment: functional. Conditions: Homo sapiens, read-out: ID50 (the source's name). The method, boiled down:
as §3

The subject of experiment [6] is HL-60. In words: Standard thymidine incorporation assay (TdR) was carried out for 48 hr with an 8 hr pulse of [3H]- thymidine (TdR8) (n=3) and ID50 value was evaluated. It is filed as functional. Conditions: Homo sapiens, read-out: ID50 (the source's name). In a few lines: as §2
In general terms: Uptake of a labelled nucleoside into DNA is a usual measure of proliferation.

For experiment [7], the system named is HL-60. Put plainly: Trypan blue exclusion assay (TB) was carried out for 48 hr and the in vitro ID50 value was evaluated in the HL-60 leukemic cell system (n=4). The following applies: Homo sapiens, HL-60, 48 h; read-out: ID50 (the source's name). It is filed as functional. In a few lines:
as §1

Experiment [8] deals with HL-60. Put plainly: Standard thymidine incorporation assay (TdR) was carried out for 48 hr with an 8 hr pulse of [3H]- thymidine (TdR8) (n=4) and ID50 value was evaluated. It is filed as functional. The following applies: Homo sapiens, read-out: ID50 (the source's name). The method, boiled down: as §2
Experiment [9] has as its system HL-60. In words: Standard thymidine incorporation assay (TdR) was carried out for 48 hr and involved a 24-h pulse of [3H]- thymidine (n=2) and ID50 value was evaluated. It is filed as functional. Conditions: Homo sapiens, read-out: ID50 (the source's name). The method, boiled down: as §3
Experiment [10] deals with HL-60. In words: Trypan blue exclusion assay (TB) was carried out for 48 hr and the in vitro ID50 value was evaluated in the HL-60 leukemic cell system (n=2). The following applies: Homo sapiens, HL-60, 48 h; read-out: ID50 (the source's name). It is filed as functional. The method, boiled down: as §1
In experiment [11] the test system is HL-60. In words: Standard thymidine incorporation assay (TdR) was carried out for 48 hr and involved a 24-h pulse of [3H]- thymidine (n=3) and ID50 value was evaluated. Type of experiment: functional. Conditions: Homo sapiens, read-out: ID50 (the source's name). In a few lines: as §3
The subject of experiment [12] is HL-60. In words: Standard thymidine incorporation assay (TdR) was carried out for 48 h and involved a 24-h pulse of [3H]- thymidine (n=6) and ID50 value was evaluated. It is filed as functional. Conditions: Homo sapiens, read-out: ID50 (the source's name). In a few lines: as §3
Experiment [13] deals with HL-60. In words: Standard thymidine incorporation assay (TdR) was carried out for 48 hr with an 8 hr pulse of [3H]- thymidine (TdR8) (n=7) and ID50 value was evaluated. Conditions: Homo sapiens, read-out: ID50 (the source's name). Type of experiment: functional. In a few lines: as §2
Experiment [14] has as its system HL-60. Put plainly: Trypan blue exclusion assay (TB) was carried out for 48 hr and the in vitro ID50 value was evaluated in the HL-60 leukemic cell system (n=9). Type of experiment: functional. The following applies: Homo sapiens, HL-60, 48 h; read-out: ID50 (the source's name). In a few lines: as §1
For experiment [15], the system named is HL-60. Put plainly: Standard thymidine incorporation assay (TdR) was carried out for 48 hr with an 8 hr pulse of [3H]- thymidine (TdR8) (n=1) and ID50 value was evaluated. Type of experiment: functional. Conditions: Homo sapiens, read-out: ID50 (the source's name). In a few lines: as §2

Each structure is given as a SMILES string.

As to `CCCCCCCCCCCCCCCCSCC(C[N+](C)(C)CC(O)CO)OC` (configuration not stated), the IC50 was 3.62 µM in the experiment with HL-60 [1], 1.9 µM in the experiment on HL-60 [2] and 3.05 µM with HL-60 [3].

`CCCCCCCCCCCCCCCCSCCOP(=O)([O-])OCC[N+](C)(C)C`: the IC50 worked out at 4.15 µM in the experiment with HL-60 [4] and 5.16 µM in the experiment on HL-60 [5].

Consider `CCCCCCCCCCCCCCCCSCC(C[N+](C)(C)CCO)OC` (configuration not stated), for which the IC50 in the experiment on HL-60 [3] stood at 4.34 µM; in the experiment with HL-60 [6], 3.37 µM; in the experiment on HL-60 [7], 3.86 µM.

For the molecule `CCCCCCCCCCCCCCCCOCC(COP(=O)(O)OCCNC(C)C)OCC` (configuration not stated), the IC50 in the experiment with HL-60 [4] came to 4.7 µM.

Take `CCCCCCCCCCCCCCCCCC(=O)NCCOP(=O)([O-])OCC[N+](C)(C)C`: the IC50 with HL-60 [8] was found to be 5.73 µM; with HL-60 [9] it was 7.02 µM; in the experiment on HL-60 [10] it was 4.56 µM.

Regarding `CCCCCCCCCCCCCCCCOCC(COP(=O)([O-])OCC[n+]1ccccc1)OCC` (configuration not stated), the values for the IC50 in the experiment on HL-60 [4] and in the experiment on HL-60 [11] were 2.64 µM and 2.56 µM, respectively.

For `CCCCCCCCCCCCCCCCCCSCC(C[N+](C)(C)CCCO)OC` (configuration not stated), the IC50 in the experiment with HL-60 [12] turned out to be 3.51 µM; in the experiment with HL-60 [13] it was 2.46 µM; in the experiment with HL-60 [14], 2.93 µM.

For `CCCCCCCCCCCCCCCCCCCC(=O)NCC(COP(=O)([O-])OCC[N+](C)(C)C)OCC` (configuration not stated), the results for the IC50 with HL-60 [8], in the experiment with HL-60 [1] and with HL-60 [9] were 2.71 µM, 3.17 µM and 3.39 µM, respectively.

As for `CCCCCCCCCCCCCCCCOCC(COCCCC[N+](C)(C)CCCO)OC` (configuration not stated), the IC50 is 1.21 µM with HL-60 [8], 1.83 µM in the experiment on HL-60 [1] and 1.98 µM in the experiment on HL-60 [9].

For the molecule `CCCCCCCCCCCCSCC(C[N+](C)(C)C)OC` (configuration not stated), in the experiment on HL-60 [5], the IC50 amounted to 2.26 µM.

Consider `CCCCCCCCCCCCCCCCSCC(C[N+]1(C)CCCC1)OCC` (configuration not stated), for which the IC50 is 1.9 µM in the experiment with HL-60 [15] and 2.09 µM in the experiment with HL-60 [5].

As for `CCCCCCCCCCCCCCCCCC(=O)N(C)CC(COP(=O)([O-])OCC[N+](C)(C)C)OC` (configuration not stated), the results for the IC50 in the experiment with HL-60 [8], in the experiment with HL-60 [1] and in the experiment with HL-60 [9] were 3.44 µM, 3.97 µM and 4.02 µM, respectively.

With `CCCCCCCCCCCCCCCCCCSCC(C)(COP(=O)([O-])OCC[N+](C)(C)C)OCC` (configuration not stated), in the experiment on HL-60 [10], the IC50 was 3.83 µM.

On to `CCCCCCCCCCCCCCCCCC(=O)NCCCOP(=O)([O-])OCC[n+]1ccccc1`, for which the IC50 was 4.16 µM with HL-60 [1] and 4.33 µM with HL-60 [11].

As to `CCCCCCCCCCCCCCC(CSCC(COP(=O)([O-])OCC[N+](C)(C)C)OCC)OC` (configuration not stated), the IC50 with HL-60 [1] came to 3.39 µM; in the experiment on HL-60 [9], 2.47 µM.

Take `CCCCCCCCCCCCCCCCCC(=O)NCCCOP(=O)([O-])OCC[N+](C)(C)C`: the IC50 in the experiment on HL-60 [1] was determined as 5.48 µM; with HL-60 [11], 6.08 µM.

Regarding `CCCCCCCCCCCCCCCCOCC(COP(=O)([O-])OCC[N+](C)(C)C)(OC)OC`, the IC50 in the experiment with HL-60 [4] worked out at 3.38 µM.

`CCCCCCC(=O)CCCCCCCCCOCC(COP(=O)([O-])OCC[N+](C)(C)C)OCC` (configuration not stated): the IC50 turned out to be 21.9 µM in the experiment with HL-60 [9] and 13 µM in the experiment with HL-60 [10].

On to `CCCCCCCCCCCCCCCCCCOCC(COP(=O)([O-])OCC[N+](C)(C)Cc1ccccc1)OCC` (configuration not stated), for which the IC50 in the experiment on HL-60 [4] is 3.65 µM.

Regarding `CCCCCCCCCCCCCCCCSCC(COP(=O)([O-])OCC[N+](C)(C)C)OCCC` (configuration not stated), the IC50 in the experiment on HL-60 [1] came to 2.73 µM; with HL-60 [9], 2.19 µM.
